Reference: ChEMBL document CHEMBL4373632, “3D QSAR-based design and liquid phase combinatorial synthesis of 1,2-disubstituted benzimidazole-5-carboxylic acid and 3-substituted-5H-benzimidazo[1,2-d][1,4]benzodiazepin-6(7H)-one derivatives as anti-mycobacterial agents” (Medchemcomm, 2019)
≈ marks a conversion by molar mass, not a printed value.

Key:
[1] = tested on: Mycobacterium tuberculosis; experiment: Antimycobacterial activity against Mycobacterium tuberculosis H37Rv after 14 days; assay type: functional; settings: 336 h
Summary of the method: (§1)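 Mtb H37Rv grown in MB 7H9 (10% albumin dextrose saline, 0.2% glycerol, 0.05% tween-80) to OD600nm 0.2, diluted 1000× and added to 96-well plates with compounds (50 mM DMSO stocks). Tested range 0.05 to 50 μM. Incubated 37 °C for 14 days; MIC determined per standard protocol.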

[2] = tested on: Mycobacterium tuberculosis; experiment: Antimycobacterial activity against Mycobacterium tuberculosis H37Rv infected in human THP-1 cells assessed as reduction in microbial growth after 4 days by ten-fold serial dilution method; assay type: functional
Summary of the method: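 PMA-differentiated THP-1 macrophages (2 × 10^5 per well) infected with Mtb H37Rv at MOI 1:10. At 4 h, extracellular bacteria removed with 200 μg ml–1 amikacin in RPMI for 2 h. At 24 h, cells were washed and given RPMI with drug at non-cytotoxic concentration for 4 days. Lysis in PBS–0.1% Triton X-100, then 10-fold serial dilutions plated on MB 7H11 for 3–4 weeks at 37 °C. Triplicate wells, mean + S.E.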

THP-1 [3] = experiment: Cytotoxicity against human THP1 cells assessed as redution in cell viability at 10 uM by WST-1 assay; assay type: cell-based; settings: thp-1, 10 µM
Summary of the method: (§2)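 THP-1 macrophages; viability read with the WST-1 cell proliferation kit following the manufacturer's protocol. Compounds came from 50 mM DMSO stocks, with 50 μM the highest final concentration tested.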

THP-1 [4] = experiment: Cytotoxicity against human THP1 cells assessed as redution in cell viability at 50 uM by WST-1 assay; assay type: cell-based; settings: thp-1, 50 µM; summary of the method: as §2
[5] = tested on: Mycobacterium tuberculosis; experiment: Antimycobacterial activity against Mycobacterium tuberculosis; assay type: functional; summary of the method: as §1
[6] = Lipophilicity, logP of compound; assay type: physicochemical; settings: octanol/water

| SMILES | MIC [1] [µM] | other results |
| --- | --- | --- |
| CC(C)c1nc2cc(C(=O)O)ccc2n1CC1CCN(C(=O)c2ccc(F)cc2)CC1 | 50 (≈ 21.2 µg/mL) | – |
| COc1ccc(C(=O)N2CCC(Cn3c(C(C)C)nc4cc(C(=O)O)ccc43)CC2)cc1 | 50 (≈ 21.8 µg/mL) | – |
| CC(C)c1nc2cc(C(=O)O)ccc2n1-c1ccc(Br)cc1 | 50 (≈ 18 µg/mL) | – |
| O=C1Cn2c(nc3ccccc32)-c2ccc(NC(=O)c3ccc([N+](=O)[O-])cc3)cc2N1 | 0.195 (≈ 0.0806 µg/mL) | fold change (FC) [2]: 8 - 10; Activity (THP-1 [3]): Non-Toxic |
| O=C1Cn2c(nc3ccccc32)-c2ccc(NC(=O)c3ccc(Br)cc3)cc2N1 | > 50 | – |
| CCOC(=O)C(=O)Nc1ccc2c(c1)NC(=O)Cn1c-2nc2ccccc21 | 0.78 (≈ 0.284 µg/mL) | Activity (THP-1 [4]): Non-Toxic |
| Cc1ccc(C(=O)Nc2ccc3c(c2)NC(=O)Cn2c-3nc3ccccc32)cc1 | 0.39 (≈ 0.149 µg/mL) | Activity (THP-1 [3]): Non-Toxic |
| CC(C)c1nc2cc(C(=O)O)ccc2n1-c1ccc(C#N)cc1 | 50 (≈ 15.3 µg/mL) | – |
| O=C1Cn2c(nc3ccccc32)-c2ccc(NC(=O)c3ccc(F)cc3)cc2N1 | 0.195 (≈ 0.0753 µg/mL) | fold change (FC) [2]: 8 - 10; Activity (THP-1 [4]): Non-Toxic |
| COc1cc(-n2c(C(C)C)nc3cc(C(=O)O)ccc32)cc(OC)c1O | 0.78 (≈ 0.278 µg/mL) | fold change (FC) [2]: 8 - 10; Activity (THP-1 [4]): Non-Toxic |
| CCN(CC)c1ccc(/C=C/C(=N/Nc2nc(C)cs2)C2=Cc3ccccc3C2)cc1 | – | MIC90 [5]: 2.5 µg/mL (≈ 5.83 µM); logP [6]: 6.03 |
| COc1ccc(-n2c(C(C)C)nc3cc(C(=O)O)ccc32)cc1OC | 25 (≈ 8.51 µg/mL) | – |
| CC(C)c1nc2cc(C(=O)O)ccc2n1-c1cccc([N+](=O)[O-])c1 | 25 (≈ 8.13 µg/mL) | – |
| CC(C)c1nc2cc(C(=O)O)ccc2n1-c1ccncc1 | 25 (≈ 7.03 µg/mL) | – |
| O=C1Cn2c(nc3ccccc32)-c2ccc(NC(=O)c3ccccc3)cc2N1 | > 50 | – |
| CC(C)c1nc2cc(C(=O)O)ccc2n1-c1cccnc1 | 50 (≈ 14.1 µg/mL) | – |
| Cc1ccc(C(=O)N2CCC(Cn3c(C(C)C)nc4cc(C(=O)O)ccc43)CC2)cc1 | 25 (≈ 10.5 µg/mL) | – |
| COc1ccc(C(=O)Nc2ccc3c(c2)NC(=O)Cn2c-3nc3ccccc32)cc1 | 3.12 (≈ 1.25 µg/mL) | – |
| Nc1ccc2c(c1)NC(=O)Cn1c-2nc2ccccc21 | 0.0975 (≈ 0.0258 µg/mL) | fold change (FC) [2]: 8 - 10; Activity (THP-1 [4]): Non-Toxic |
| CC(C)c1nc2cc(C(=O)O)ccc2n1-c1ccccc1Cl | > 50 | – |
| O=C1Cn2c(nc3ccccc32)-c2ccc(NC(=O)c3ccc(Cl)cc3)cc2N1 | 1.56 (≈ 0.628 µg/mL) | fold change (FC) [2]: 8 - 10; Activity (THP-1 [4]): Non-Toxic |
| COc1cccc(-n2c(C(C)C)nc3cc(C(=O)O)ccc32)c1O | 0.78 (≈ 0.255 µg/mL) | Activity (THP-1 [4]): Non-Toxic |
| CC(C)c1nc2cc(C(=O)O)ccc2n1-c1ccc(O)cc1 | 50 (≈ 14.8 µg/mL) | – |
| CC(C)c1nc2cc(C(=O)O)ccc2n1Cc1cccc(F)c1 | 12.5 (≈ 3.9 µg/mL) | – |
| COc1ccc(S(=O)(=O)Nc2ccc3c(c2)NC(=O)Cn2c-3nc3ccccc32)cc1 | 1.56 (≈ 0.678 µg/mL) | – |
| CC(C)c1nc2cc(C(=O)O)ccc2n1-c1ccc(N(C)C)cc1 | 50 (≈ 16.2 µg/mL) | – |
| O=C(CCc1ccccc1)Nc1cc2nc(C3CCCCC3)[nH]c2cc1N1CC1 | – | logP [6]: 4.57 |
| NNC(=O)c1ccncc1 [ISONIAZID] | 0.39 (≈ 0.0535 µg/mL) | fold change (FC) [2]: 30 |
